Data: ChEMBL document CHEMBL3808276, “Identification of Adenine and Benzimidazole Nucleosides as Potent Human Concentrative Nucleoside Transporter 2 Inhibitors: Potential Treatment for Hyperuricemia and Gout” (J Med Chem, 2016)
≈ marks a conversion by molar mass, not a printed value. Calls of active or inactive are those of the source. The rule behind the calls is not given here.

Tests used:
[1] = target: T1, Sodium/nucleoside cotransporter 2 (Homo sapiens, UniProt O43868); assay: Inhibition of human CNT2 expressed in African green monkey COS7 cells assessed as reduction of [14C]-inosine uptake by liquid scintillation counting analysis; assay type: cell-based, COS-7
T1 sequence (O43868 whole entry): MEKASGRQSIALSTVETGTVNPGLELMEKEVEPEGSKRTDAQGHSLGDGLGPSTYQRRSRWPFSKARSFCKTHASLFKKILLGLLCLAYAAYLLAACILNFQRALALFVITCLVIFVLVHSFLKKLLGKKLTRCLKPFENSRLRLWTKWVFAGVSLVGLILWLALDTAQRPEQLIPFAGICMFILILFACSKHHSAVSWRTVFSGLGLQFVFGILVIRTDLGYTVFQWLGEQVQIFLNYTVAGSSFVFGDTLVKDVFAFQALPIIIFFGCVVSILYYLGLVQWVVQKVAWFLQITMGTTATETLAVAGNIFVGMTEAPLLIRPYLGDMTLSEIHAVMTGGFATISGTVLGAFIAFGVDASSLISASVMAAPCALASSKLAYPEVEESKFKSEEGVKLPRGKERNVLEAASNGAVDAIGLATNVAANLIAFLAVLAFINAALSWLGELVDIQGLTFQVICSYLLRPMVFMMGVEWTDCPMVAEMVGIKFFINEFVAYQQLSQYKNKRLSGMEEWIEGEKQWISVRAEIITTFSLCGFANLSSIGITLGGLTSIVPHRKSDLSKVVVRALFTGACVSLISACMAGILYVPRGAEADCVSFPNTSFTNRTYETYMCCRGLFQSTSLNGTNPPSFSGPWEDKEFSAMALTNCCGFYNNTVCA
Procedure, shortened: (§1)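 COS-7 cells transiently transfected with hCNT2 in pCI-neo, assayed after 2 days. Pretreated in Na+-free choline buffer, 37 °C, 2×10 min. Uptake of 10 µM [14C]inosine for 30 min at 37 °C with 10 µM NBMPR, ±Na+, pH 7.4. Na+-dependent uptake set as 100%; lysate counted by scintillation. IC50 by nonlinear regression, ≥3 experiments; top concentration 100 µM.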

[2] = target: T2, Sodium/nucleoside cotransporter 2 (Rattus norvegicus) (UniProt Q62773); assay: Inhibition of rat CNT2 expressed in African green monkey COS7 cells assessed as reduction of [14C]-inosine uptake at 100 uM by liquid scintillation counting analysis; assay type: cell-based; conditions: COS-7
T2 sequence (whole entry): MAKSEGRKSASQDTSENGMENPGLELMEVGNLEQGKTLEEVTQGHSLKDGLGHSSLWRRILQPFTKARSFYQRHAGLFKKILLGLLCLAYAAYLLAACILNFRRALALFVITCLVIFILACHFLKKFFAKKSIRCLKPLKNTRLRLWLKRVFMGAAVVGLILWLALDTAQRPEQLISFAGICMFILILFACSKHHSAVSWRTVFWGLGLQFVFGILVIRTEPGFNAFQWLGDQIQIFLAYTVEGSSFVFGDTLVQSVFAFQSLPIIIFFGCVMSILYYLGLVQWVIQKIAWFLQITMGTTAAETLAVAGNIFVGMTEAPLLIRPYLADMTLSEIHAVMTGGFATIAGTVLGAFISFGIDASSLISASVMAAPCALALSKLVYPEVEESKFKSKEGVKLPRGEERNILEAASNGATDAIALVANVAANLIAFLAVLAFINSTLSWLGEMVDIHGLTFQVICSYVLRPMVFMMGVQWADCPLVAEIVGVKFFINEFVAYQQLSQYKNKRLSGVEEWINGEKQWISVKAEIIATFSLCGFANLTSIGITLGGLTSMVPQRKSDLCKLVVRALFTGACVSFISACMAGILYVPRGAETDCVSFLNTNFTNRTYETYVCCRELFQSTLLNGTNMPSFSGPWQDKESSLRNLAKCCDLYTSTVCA

[3] = target: T3, Sodium/nucleoside cotransporter 2 (Rattus norvegicus, UniProt Q62773); assay: Inhibition of rat CNT2 expressed in African green monkey COS7 cells assessed as reduction of [14C]-inosine uptake by liquid scintillation counting analysis; assay type: cell-based, COS-7
T3 sequence (Q62773 whole entry): T2 sequence (whole entry)
Procedure, shortened: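 rCNT2 transiently expressed in COS-7 cells, used 2 days post-transfection. 10 µM [14C]inosine uptake at 37 °C for 30 min in the presence of 10 µM NBMPR. Uptake run with Na+ or with choline replacing Na+, pH 7.4; the Na+-dependent difference defined 100% transport. Scintillation read-out; IC50 by nonlinear regression, ≥3 independent runs.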

[4] = target: T2, Sodium/nucleoside cotransporter 2 (Rattus norvegicus); assay: Inhibition of rat CNT2 expressed in African green monkey COS7 cells assessed as reduction of [14C]-inosine uptake at 1000 uM by liquid scintillation counting analysis; assay type: cell-based; conditions: COS-7
Procedure, shortened: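 rCNT2 cDNA in pCI-neo, transiently transfected into COS-7 cells and assayed 2 days later. Cells were pre-incubated twice for 10 min at 37 °C in Na+-free choline buffer, pH 7.4. Uptake of 10 µM [14C]/unlabeled inosine ran 30 min at 37 °C with 10 µM NBMPR. Na+-dependent uptake (Na+ minus choline buffer) was set as 100%, and percent inhibition was taken at 1000 µM.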

[5] = Solubility of compound in JP2 at pH 6.8 after 1 hr at 37 degC; assay type: physicochemical; conditions: JP2, pH 6.8
Procedure, shortened: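 Solubility measured in JP2, a 1:1 mix of pH 6.8 phosphate buffer and water, after incubation for 1 h at 37 °C.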

[6] = target: T4, Sodium/nucleoside cotransporter 2 (Homo sapiens) (UniProt O43868); assay: Inhibition of human CNT2 expressed in African green monkey COS7 cells assessed as reduction of [14C]-inosine uptake at 100 uM by liquid scintillation counting analysis; assay type: cell-based; conditions: COS-7; procedure, shortened: as §1
T4 sequence (whole entry): T1 sequence (O43868 whole entry)

Rattus norvegicus [7] = assay: Suppression of adenosine/inosine/guanosine mixture-induced elevation of uric acid level in potassium oxonate-treated Sprague-Dawley rat plasma at 50 mg/kg, po measured after 1 hr by phosphotungstic acid method; assay type: functional
Procedure, shortened: (§2)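 Male SD rats, 5 weeks old, fasted overnight, given potassium oxonate 100 mg/kg sc. After 1 h, a purine mix (adenosine:inosine:guanosine 1:1:1, 50 mg/kg) was given orally together with the test compound (50, or 0.1–10 mg/kg). Aortic blood taken 1 h later under anesthesia; plasma uric acid measured by phosphotungstic acid method. Mean ± SEM; Student's t or Dunnett's test.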

Rattus norvegicus [8] = assay: Suppression of adenosine/inosine/guanosine mixture-induced elevation of uric acid level in potassium oxonate-treated Sprague-Dawley rat plasma at 1 to 10 mg/kg, po measured after 1 hr by phosphotungstic acid method; assay type: functional, organism-based; procedure, shortened: as §2
[9] = Cmax in Sprague-Dawley rat at 10 mg/kg, po by LC/MS analysis; assay type: ADME, organism-based; design: dose 10 mg/kg, route oral; conditions: in vivo
Procedure, shortened: (§3)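 Male SD rats, 6 weeks old, fasted 16 h; oral dose 10 mg/5 mL/kg as a suspension in 0.5% sodium carboxymethylcellulose. Jugular blood at 0.25, 0.5, 1, 2, 4, 6, 8 and 24 h. Acetonitrile-deproteinized plasma with warfarin internal standard analysed by LC/MS. Parameters from noncompartmental analysis.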

[10] = Volume of distribution at steady state in Sprague-Dawley rat at 1 mg/kg, iv by LC/MS analysis; assay type: ADME, organism-based; conditions: in vivo, read-out: Vdss
Procedure, shortened: (§4)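 Male SD rats, 6 weeks old, fasted 16 h; 1.0 mg/mL/kg tail-vein bolus in dimethylacetamide/5% glucose (1:1 v/v). Jugular blood at 2 min and 0.25–24 h. Plasma deproteinized with acetonitrile plus warfarin internal standard, then LC/MS. Noncompartmental analysis; CLtot, Vdss and t1/2 derived from the iv data.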

[11] = Half life in Sprague-Dawley rat at 1 mg/kg, iv by LC/MS analysis; assay type: ADME, organism-based; conditions: in vivo; procedure, shortened: as §4
[12] = Tmax in Sprague-Dawley rat at 10 mg/kg, po by LC/MS analysis; assay type: ADME, organism-based; conditions: in vivo; procedure, shortened: as §3
[13] = Clearance in Sprague-Dawley rat at 1 mg/kg, iv by LC/MS analysis; assay type: ADME, organism-based; conditions: in vivo; procedure, shortened: as §4
[14] = Oral bioavailability in Sprague-Dawley rat at 10 mg/kg by LC/MS analysis; assay type: ADME, organism-based; conditions: in vivo
Procedure, shortened: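 Oral F in fasted male SD rats from noncompartmental AUCs. Oral arm: 10 mg/kg suspended in 0.5% CMC-Na. IV arm: 1.0 mg/kg in dimethylacetamide/5% glucose. F = (AUCpo/AUCiv)×(dose iv/dose po)×100. Plasma measured by LC/MS.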

[15] = AUC (0 to infinity) in Sprague-Dawley rat at 1 mg/kg, iv by LC/MS analysis; assay type: ADME, organism-based; design: dose 1 mg/kg, route intravenous, time infinity; conditions: in vivo
Procedure, shortened: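 Male SD rats (6 weeks old, fasted 16 h) received a tail-vein bolus of 1.0 mg/mL/kg in dimethylacetamide/5% glucose (1:1 v/v). Heparinized jugular blood was drawn at 2 min and 0.25, 1, 2, 4, 6, 8 and 24 h. Plasma was acetonitrile-deproteinized with warfarin internal standard and run by gradient LC on a C18 column, calibrated 1-5000 ng/mL. AUC came from noncompartmental analysis.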

[16] = AUC (0 to infinity) in Sprague-Dawley rat at 10 mg/kg, po by LC/MS analysis; assay type: ADME, organism-based; design: dose 10 mg/kg, route oral, time infinity; conditions: in vivo
Procedure, shortened: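 Fasted (16 h) 6-week-old male SD rats were dosed orally at 10 mg/5 mL/kg as a suspension in 0.5% sodium carboxymethylcellulose. Heparinized jugular blood was sampled at 0.25, 0.5, 1, 2, 4, 6, 8 and 24 h. Plasma was deproteinized with acetonitrile plus warfarin internal standard and quantified by gradient C18 LC against a 1-5000 ng/mL standard curve. AUC was derived noncompartmentally.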

SMILES	IC50 [1]	inhibition [2]	IC50 [3]	solubility at 1 h [5]	other results
COC(=O)COc1cc(CNc2nc3c(N)ncnc3n2[C@@H]2O[C@H](CO)[C@@H](O)[C@H]2O)ccc1-c1ccccc1	3.3 µM	inactive			
O=c1[nH]cnc2c1nc(NCc1ccc(-c3ccccc3)c(OCCCCO)c1)n2[C@@H]1O[C@H](CO)[C@@H](O)[C@H]1O	20.1 µM		> 1000 µM		inhibition [4]: 18%
CC(C)Oc1cc(-c2ccccc2)ccc1CNc1nc2c(N)ncnc2n1[C@@H]1O[C@H](CO)[C@@H](O)[C@H]1O	9.3 µM	inactive			
CCOc1cc(CNc2nc3c(N)ncnc3n2[C@@H]2O[C@H](CO)[C@@H](O)[C@H]2O)ccc1-c1ccccc1	2.3 µM	inactive		121 µg/mL (≈ 246 µM)	
Nc1ncnc2c1nc(NCc1ccc(-c3ccccn3)cc1)n2[C@@H]1O[C@H](CO)[C@@H](O)[C@H]1O	1.5 µM	inactive			
CCCOc1cc(CNc2nc3c(N)ncnc3n2[C@@H]2O[C@H](CO)[C@@H](O)[C@H]2O)ccc1-c1ccccc1	5.2 µM	inactive			
Nc1ncnc2c1nc(NCc1ccc(-c3ccncc3)cc1)n2[C@@H]1O[C@H](CO)[C@@H](O)[C@H]1O	2.7 µM	inactive			
CCCOc1cc(-c2ccccc2)ccc1CNc1nc2c(N)ncnc2n1[C@@H]1O[C@H](CO)[C@@H](O)[C@H]1O		inactive			inhibition [6]: inactive
Nc1ncnc2c1nc(NCc1ccc(-c3ccccc3)cc1)n2[C@@H]1O[C@H](CO)[C@@H](O)[C@H]1O		inactive		3 µg/mL (≈ 6.69 µM)	
CC(C)Oc1cc(CNc2nc3c(N)ncnc3n2[C@@H]2O[C@H](CO)[C@@H](O)[C@H]2O)ccc1-c1ccccc1	10.4 µM	inactive			
Nc1ncnc2c1nc(NCc1ccc(-c3ccccc3)c(OCCCCCO)c1)n2[C@@H]1O[C@H](CO)[C@@H](O)[C@H]1O	1.6 µM		60 µM		
Nc1ncnc2c1nc(NCc1ccc(-c3ccccc3)c(OCCO)c1)n2[C@@H]1O[C@H](CO)[C@@H](O)[C@H]1O	3.1 µM	49%	> 100 µM		
CCOc1cc(-c2ccccc2)ccc1CNc1nc2c(N)ncnc2n1[C@@H]1O[C@H](CO)[C@@H](O)[C@H]1O	5.4 µM	inactive		2 µg/mL (≈ 4.06 µM)	
NC(=O)COc1cc(CNc2nc3c(N)ncnc3n2[C@@H]2O[C@H](CO)[C@@H](O)[C@H]2O)ccc1-c1ccccc1	5.5 µM	< 5%	> 100 µM		

Second part, led by results:

IC50 [1]	inhibition [2]	IC50 [3]	solubility at 1 h [5]	SMILES	other results
1 µM	11%	> 100 µM		Nc1ncnc2c1nc(NCc1ccc(-c3cccnc3)cc1)n2[C@@H]1O[C@H](CO)[C@@H](O)[C@H]1O	
1.1 µM	inactive		4 µg/mL (≈ 8.36 µM)	COc1cc(-c2ccccc2)ccc1CNc1nc2c(N)ncnc2n1[C@@H]1O[C@H](CO)[C@@H](O)[C@H]1O	
0.94 µM		38 µM	190 µg/mL (≈ 354 µM)	Nc1ncnc2c1nc(NCc1ccc(-c3ccccc3)c(OCCCCO)c1)n2[C@@H]1O[C@H](CO)[C@@H](O)[C@H]1O	Activity (Rattus norvegicus [7]): 42%
1.3 µM	inactive			Nc1ncnc2c1nc(NCc1ccc(-c3ccccc3)cc1O)n2[C@@H]1O[C@H](CO)[C@@H](O)[C@H]1O	
0.062 µM		1.5 µM	120 µg/mL (≈ 231 µM)	OCCCCOc1cc(CNc2nc3ccccc3n2[C@@H]2O[C@H](CO)[C@@H](O)[C@H]2O)ccc1-c1ccccc1	Activity (Rattus norvegicus [8]): Active; Cmax [9]: 110 nM; Vd [10]: 0.117 L/kg; half-life [11]: 1.7 h; Tmax [12]: 0.83 h; clearance [13]: 6.57 mL/min/kg; bioavailability [14]: 0.51%; AUC(0-inf) [15]: 5 µM·h; AUC(0-inf) [16]: 0.25 µM·h
1.2 µM	inactive			Nc1ncnc2c1nc(NCc1ccc(-c3ccccc3)c(O)c1)n2[C@@H]1O[C@H](CO)[C@@H](O)[C@H]1O	
1.1 µM		45.1 µM		Nc1ncnc2c1nc(NCc1ccc(-c3ccccc3)c(OCCCO)c1)n2[C@@H]1O[C@H](CO)[C@@H](O)[C@H]1O	
1.3 µM	inactive		215 µg/mL (≈ 449 µM)	COc1cc(CNc2nc3c(N)ncnc3n2[C@@H]2O[C@H](CO)[C@@H](O)[C@H]2O)ccc1-c1ccccc1	
